According to ChEMBL document CHEMBL3739300, “Chemical Constituents from the Fruiting Bodies of Hexagonia apiaria and Their Anti-inflammatory Activity” (J Nat Prod, 2015):
pIC50: −log10 of the molar value. Calls of active or inactive are those of the source. The calls are words filed in the database; no cut-off is given here.

What was measured:
Format in all cases: functional, cell-based
Neutrophil = assay: (§1) Antiinflammatory activity in human neutrophils assessed as inhibition of FMLP/CB-induced elastase release
Outline: (§2)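 Donor neutrophils (isolated by dextran, Ficoll, hypotonic lysis; Ca2+-free HBSS pH 7.4) at 6 × 10^5/mL with 100 μM MeO-Suc-Ala-Ala-Pro-Val-p-nitroanilide. Equilibrated 37 °C 2 min, drug or 0.1% DMSO vehicle 5 min, then activated with 100 nM FMLP plus 0.5 μg/mL cytochalasin B. Absorbance at 405 nm monitored continuously; percent of FMLP/CB-activated drug-free control; IC50, n = 3−4.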

[1] = Antiinflammatory activity in human neutrophils assessed as inhibition of FMLP/CB-induced superoxide anion generation by spectrophotometry; details: Neutrophil
Outline: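 Neutrophils from healthy donors (20−30 y) isolated by dextran sedimentation, Ficoll (1.077 g/mL) centrifugation and hypotonic lysis, kept in Ca2+-free HBSS pH 7.4 at 4 °C. Cells (6 × 10^5/mL) with 0.5 mg/mL ferricytochrome c and 1 mM Ca2+, 37 °C 2 min, drug or 0.1% DMSO 5 min. Stimulated with 100 nM FMLP after 1 μg/mL cytochalasin B, 3 min. SOD-inhibitable (100 U/mL) absorbance at 550 nm; IC50, n = 3−4.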

[2] = as §1; details: Neutrophil; outline: as §2

| SMILES | inhibition (Neutrophil) | pIC50 [1] | pIC50 [2] |
| --- | --- | --- | --- |
| COC(=O)CC(=O)O[C@@H]1CC[C@]2(C)C3=C(CC[C@H]2C1(C)C)[C@]1(C)C[C@H]2OC4(C[C@@H](C)[C@@H]2[C@@]1(C)CC3)OC(=O)C(C)=C4C (some centres not stated) | inactive | < 5.00 | – |
| O=c1cc(N2CCOCC2)oc2c(-c3ccccc3)cccc12 [LY-294002] | – | 6.40 | 5.82 |
| C=C(CC[C@@H](C(=O)O)[C@H]1CC[C@@]2(C)C3=C(CC[C@]12C)[C@@]1(C)C[C@H](O)[C@H](O)C(C)(C)[C@@H]1CC3)C(C)C | – | 5.22 | < 5.00 |
| CC1=C(C)C2(C[C@@H](C)[C@H]3[C@@H](C[C@@]4(C)C5=C(CC[C@]34C)[C@@]3(C)CC[C@@H](O)C(C)(C)[C@@H]3CC5)O2)OC1=O (some centres not stated) | inactive | < 5.00 | – |
| CC1=C(C)C2(C[C@@H](C)[C@H]3[C@@H](C[C@@]4(C)C5=C(CC[C@]34C)[C@@]3(C)CC[C@@H](OC(=O)CC(=O)O)C(C)(C)[C@@H]3CC5)O2)OC1=O (some centres not stated) | – | 5.72 | 5.37 |
| CC1=C(C)C2(C[C@@H](C)[C@H]3[C@@H](C[C@@]4(C)C5=C(CC[C@]34C)[C@@]3(C)CC[C@@H](O)[C@@](C)(C=O)[C@@H]3CC5)O2)OC1=O (some centres not stated) | inactive | < 5.00 | – |
